Activity calls are given as the source filed them. The calls are words filed in the database; no cut-off is given here.
Legend:
[1] = target: T1, Oxysterols receptor LXR-beta (Homo sapiens) (UniProt P55055); assay: Activation of Gal4-fused human LXRbeta LBD transfected in HEK293T cells at 10 uM after 12 to 14 hrs by luciferase reporter gene assay; format: cell-based
T1 sequence (whole entry): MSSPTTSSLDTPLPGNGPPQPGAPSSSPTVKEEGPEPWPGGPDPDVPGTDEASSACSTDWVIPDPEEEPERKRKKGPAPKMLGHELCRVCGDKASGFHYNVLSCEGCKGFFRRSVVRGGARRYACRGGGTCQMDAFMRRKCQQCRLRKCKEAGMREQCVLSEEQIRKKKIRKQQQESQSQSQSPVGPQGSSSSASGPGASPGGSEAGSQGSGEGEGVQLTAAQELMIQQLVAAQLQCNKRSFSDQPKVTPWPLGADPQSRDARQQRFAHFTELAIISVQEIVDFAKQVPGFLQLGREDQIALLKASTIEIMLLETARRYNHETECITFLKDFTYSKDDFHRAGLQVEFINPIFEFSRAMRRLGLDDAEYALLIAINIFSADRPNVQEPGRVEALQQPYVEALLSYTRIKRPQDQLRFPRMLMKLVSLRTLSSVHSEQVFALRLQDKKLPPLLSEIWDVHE
How it was run: (§1)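 Gal4–human nuclear receptor LBD fusion (pFA-CMV-hNR-LBD) co-transfected with pFR-Luc and pRL-SV40 (Lipofectamine LTX) into HEK293T cells seeded the day before. 5 h post-transfection, compound added in Opti-MEM with 0.1% DMSO and incubated 12−14 h. Dual-Glo firefly/Renilla luciferase read. Activation expressed relative to reference agonist at 1 μM. Triplicates, ≥3 independent experiments.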

[2] = target: T2, Peroxisome proliferator-activated receptor alpha (Homo sapiens) (UniProt Q07869); assay: Activation of Gal4-fused human PPARalpha LBD transfected in HEK293T cells at 10 uM after 12 to 14 hrs by luciferase reporter gene assay; format: cell-based; how it was run: as §1
T2 sequence (whole entry): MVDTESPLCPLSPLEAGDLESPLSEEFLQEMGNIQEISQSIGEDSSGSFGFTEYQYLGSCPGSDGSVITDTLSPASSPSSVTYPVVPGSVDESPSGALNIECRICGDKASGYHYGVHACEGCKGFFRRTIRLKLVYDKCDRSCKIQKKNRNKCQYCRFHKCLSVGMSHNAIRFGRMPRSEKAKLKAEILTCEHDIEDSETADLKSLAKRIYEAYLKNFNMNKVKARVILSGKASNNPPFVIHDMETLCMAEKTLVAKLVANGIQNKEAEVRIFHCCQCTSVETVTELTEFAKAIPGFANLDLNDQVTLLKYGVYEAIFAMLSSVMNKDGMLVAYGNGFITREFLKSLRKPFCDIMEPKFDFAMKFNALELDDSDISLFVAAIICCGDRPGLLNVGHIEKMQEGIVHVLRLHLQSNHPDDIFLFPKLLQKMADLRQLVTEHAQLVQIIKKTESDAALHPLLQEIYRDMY

[3] = Inhibition of hexa-His-tagged human soluble epoxide hydrolase N-terminal phosphatase domain expressed in Escherichia coli BL21(DE3) pre-incubated for 30 mins before FDP substrate addition by fluorescence based assay
[4] = target: T3, Bifunctional epoxide hydrolase 2 (Mus musculus, UniProt P34914); assay: Inhibition of hydrolase activity of full length mouse soluble epoxide hydrolase pre-incubated for 30 mins before PHOME substrate addition by fluorescence based assay
T3 sequence (P34914 whole entry): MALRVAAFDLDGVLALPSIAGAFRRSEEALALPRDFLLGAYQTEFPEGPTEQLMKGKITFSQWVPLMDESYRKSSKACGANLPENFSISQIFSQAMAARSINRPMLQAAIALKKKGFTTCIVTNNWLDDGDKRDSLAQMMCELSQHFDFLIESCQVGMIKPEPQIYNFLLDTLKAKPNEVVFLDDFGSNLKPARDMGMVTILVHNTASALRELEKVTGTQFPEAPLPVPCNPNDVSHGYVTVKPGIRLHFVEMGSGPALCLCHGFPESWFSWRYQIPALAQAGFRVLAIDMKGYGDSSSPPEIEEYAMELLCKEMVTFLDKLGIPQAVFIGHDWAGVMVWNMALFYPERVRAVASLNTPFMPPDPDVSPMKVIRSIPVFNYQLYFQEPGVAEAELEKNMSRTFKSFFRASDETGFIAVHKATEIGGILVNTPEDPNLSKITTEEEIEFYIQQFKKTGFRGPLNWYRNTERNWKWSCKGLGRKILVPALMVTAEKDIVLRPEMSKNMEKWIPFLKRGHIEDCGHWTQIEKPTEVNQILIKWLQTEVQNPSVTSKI
How it was run: (§2)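 Hydrolase assay with 0.1 μM full-length enzyme in Bis-Tris pH 7 containing 0.1 mg/mL BSA and 0.01% Triton X-100. […] Reaction started with PHOME (50 μM final). 6-Methoxynaphthaldehyde fluorescence (ex 330/em 465 nm) read every minute for 45 min. Triplicates.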

[5] = target: T3, Bifunctional epoxide hydrolase 2; assay: Inhibition of phosphatase activity of full length mouse soluble epoxide hydrolase pre-incubated for 30 mins before FDP substrate addition by fluorescence based assay
[6] = target: T4, Bifunctional epoxide hydrolase 2 (Rattus norvegicus, UniProt P80299); assay: Inhibition of hydrolase activity of full length rat soluble epoxide hydrolase pre-incubated for 30 mins before PHOME substrate addition by fluorescence based assay; how it was run: as §2
T4 sequence (P80299 whole entry): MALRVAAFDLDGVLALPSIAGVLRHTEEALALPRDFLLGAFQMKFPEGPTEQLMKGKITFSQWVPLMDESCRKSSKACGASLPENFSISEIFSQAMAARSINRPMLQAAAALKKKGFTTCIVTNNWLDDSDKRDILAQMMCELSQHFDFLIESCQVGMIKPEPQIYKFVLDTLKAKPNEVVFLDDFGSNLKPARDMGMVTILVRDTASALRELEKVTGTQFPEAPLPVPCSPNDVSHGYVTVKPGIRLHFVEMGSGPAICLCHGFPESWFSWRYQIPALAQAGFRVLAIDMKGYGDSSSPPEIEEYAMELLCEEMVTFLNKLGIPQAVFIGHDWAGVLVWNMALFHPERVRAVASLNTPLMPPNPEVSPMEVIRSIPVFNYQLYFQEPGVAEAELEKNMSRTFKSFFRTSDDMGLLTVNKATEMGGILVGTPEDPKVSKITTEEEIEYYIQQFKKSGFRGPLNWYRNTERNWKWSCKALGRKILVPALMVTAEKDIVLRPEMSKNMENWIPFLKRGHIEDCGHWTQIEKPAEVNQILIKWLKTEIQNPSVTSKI

Row | Activity [1] | Activity [2] | IC50 [3] | IC50 [4] | IC50 [5] | IC50 [6] | SMILES
1 | inactive | inactive | 0.058 µM | > 30 µM | > 30 µM | > 30 µM | O=C(O)CCCc1nc(-c2ccc(Cl)c(Cl)c2)c(-c2ccccc2)o1
2 | inactive | inactive | 5 µM | > 300 µM | 35.5 µM | > 300 µM | O=C(O)CCc1nc(-c2ccccc2)c(-c2ccccc2)o1 [OXAPROZIN]

Reference: ChEMBL document CHEMBL4414562, “Discovery of the First in Vivo Active Inhibitors of the Soluble Epoxide Hydrolase Phosphatase Domain” (J Med Chem, 2019)
